Reference: ChEMBL document CHEMBL5029151, “Conformationally Constrained Peptides with High Affinity to the Vascular Endothelial Growth Factor” (J Med Chem, 2021)
Positions of bridges follow the written chain, without caps; N, C: chain ends. Non-standard residues stand in square brackets, D forms with d. Residues, ends and D or L forms follow the SMILES beside them. Nle = CCCC[C@H](N)C(=O)O; Aib = CC(C)(N)C(=O)O

How the values were obtained:
[1] = Binding affinity to VEGF (unknown origin) by microscale thermophoresis assay; set-up: species or system Homo sapiens
How it was run: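 Microscale thermophoresis with fluorescently labeled VEGF-RED (initial concentration 12 nM), read on a Monolith NT.115 Pico. Peptide and VEGF were measured immediately after mixing, with no incubation. KD derived from the thermophoresis signal.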

[2] = Stability in porcine vitreous assessed as increase in life time measured at 10 uM after 10 days by UPLC-MS/MS analysis; format: ADME, tissue-based, Sus scrofa, Vitreous humor; settings: pig, 240 h, time 10 day
How it was run: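 Peptide at 10 µM incubated at 37°C in porcine vitreous containing 1% penicillin/streptomycin, one separate tube per time point. Remaining parent peptide quantified by UPLC-MS/MS at each time point.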

[3] = Inhibition of VEGF-mediated in human HUVEC cell proliferation incubated for 48 hrs by MTT assay
How it was run: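 HUVECs seeded at 25,000/well in medium with 0.5 ng/mL VEGF165 for 48 h, then starved 24 h without VEGF or FBS. Peptide (4, 20, 100, 500 µM) premixed with 50 ng/mL VEGF165 for 2 h at 37°C, then added to cells for 48 h. MTT read-out as percent of no-peptide control OD, fitted to IC50; mean ± SD, n = 3.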

ARPE-19 = test: Cytotoxicity against human ARPE-19 cells assessed as cell viability up to 20 uM measured after 5 hrs by MTT assay; format: cell-based; settings: arpe-19, 5 h
How it was run: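 ARPE-19 cells seeded at 20,000/well and grown overnight, then washed. Exposed 5 h at 37°C, 7% CO2 to peptide at 0.01–100 µM in complete medium. Medium replaced, cells grown a further 24 h. MTT 4 h at 37°C, formazan dissolved in 10% SDS/0.01 M HCl overnight, A570 read. Viability relative to untreated cells; poly-L-lysine-treated cells as control.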

[4] = Binding affinity to VEGF (unknown origin) incubated for 30 mins by microscale thermophoresis assay; set-up: species or system Homo sapiens
How it was run: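 Fluorescently labeled VEGF-RED (initial concentration 12 nM) mixed with peptide and incubated 30 min to reach complex equilibrium before microscale thermophoresis on a Monolith NT.115 Pico. KD obtained from the thermophoresis signal.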

Structure (SMILES) | Kd [1] [nM] | Stability [2] | Kd [4] [nM] | IC50 [3] [µM] | Activity (ARPE-19)
CCCC[C@@H]1NC(=O)[C@H](C(C)C)NC(=O)C(C)(C)NC(=O)[C@H]([C@@H](C)CC)NC(=O)[C@H](CC(=O)O)NC(=O)[C@@H](NC(=O)[C@H](CC(N)=O)NC(=O)[C@@H]2CCCN2C(=O)[C@H](CCC(=O)O)NC(=O)[C@@H](N)C(C)C)CSSC[C@@H](C(=O)N[C@@H](Cc2ccccc2)C(=O)N[C@@H](CCC(=O)O)C(=O)N[C@@H](CCCNC(=N)N)C(=O)N[C@@H](CC(C)C)C(=O)O)NC(=O)[C@H](CCC(=O)O)NC(=O)[C@H](Cc2c[nH]c3ccccc23)NC(=O)[C@H](CCC(=O)O)NC(=O)[C@H](Cc2c[nH]c3ccccc23)NC1=O | 11800 | Stable |  | 50 | 
CCCC[C@@H]1NC(=O)[C@H](C(C)C)NC(=O)[C@H](Cc2c[nH]cn2)NC(=O)[C@H]([C@@H](C)CC)NC(=O)[C@H](CC(=O)O)NC(=O)[C@@H](NC(=O)[C@H](CC(N)=O)NC(=O)[C@@H]2CCCN2C(=O)[C@H](CCC(=O)O)NC(=O)[C@@H](N)C(C)C)CSSC[C@@H](C(=O)N[C@@H](Cc2ccccc2)C(=O)N[C@@H](CCC(=O)O)C(=O)N[C@@H](CCCNC(=N)N)C(=O)N[C@@H](CC(C)C)C(=O)O)NC(=O)[C@H](CCC(=O)O)NC(=O)[C@H](Cc2c[nH]c3ccccc23)NC(=O)[C@H](CCC(=O)O)NC(=O)[C@H](Cc2c[nH]c3ccccc23)NC1=O | 3870 |  | 300 | 20 | Non-Toxic
CCCC[C@@H]1NC(=O)[C@H](C(C)C)NC(=O)[C@H](Cc2c[nH]cn2)NC(=O)[C@H]([C@@H](C)CC)NC(=O)[C@H](CC(=O)O)NC(=O)[C@@H](N)CSSC[C@@H](C(=O)N[C@@H](Cc2ccccc2)C(=O)N[C@@H](CCC(=O)O)C(=O)N[C@@H](CCCNC(=N)N)C(=O)N[C@@H](CC(C)C)C(=O)O)NC(=O)[C@H](CCC(=O)O)NC(=O)[C@H](Cc2c[nH]c3ccccc23)NC(=O)[C@H](CCC(=O)O)NC(=O)[C@H](Cc2c[nH]c3ccccc23)NC1=O | 9970 |  |  | 12 | 
CCCC[C@@H]1NC(=O)[C@H](C(C)C)NC(=O)[C@H](Cc2c[nH]cn2)NC(=O)[C@H]([C@@H](C)CC)NC(=O)[C@H](CC(=O)O)NC(=O)[C@@H](NC(=O)[C@H](CC(N)=O)NC(=O)[C@@H]2CCCN2C(=O)C(C)(C)NC(=O)[C@@H](N)C(C)C)CSSC[C@@H](C(=O)N[C@@H](Cc2ccccc2)C(=O)N[C@@H](CCC(=O)O)C(=O)N[C@@H](CCCNC(=N)N)C(=O)N[C@@H](CC(C)C)C(=O)O)NC(=O)[C@H](CCC(=O)O)NC(=O)[C@H](Cc2c[nH]c3ccccc23)NC(=O)[C@H](CCC(=O)O)NC(=O)[C@H](Cc2c[nH]c3ccccc23)NC1=O | 2970 | Stable | 4 | 10 | 

Stronger by Kd [1], values ahead:

Kd [1] [nM] | Stability [2] | Kd [4] [nM] | Structure (SMILES) | IC50 [3] [µM] | Activity (ARPE-19)
1940 |  |  | CCCC[C@@H]1NC(=O)[C@H](C(C)C)NC(=O)[C@H](Cc2c[nH]cn2)NC(=O)[C@H]([C@@H](C)CC)NC(=O)[C@H](CC(=O)O)NC(=O)[C@@H](NC(=O)[C@H](CC(N)=O)NC(=O)[C@@H](N)C(C)C)CSSC[C@@H](C(=O)N[C@@H](Cc2ccccc2)C(=O)N[C@@H](CCC(=O)O)C(=O)N[C@@H](CCCNC(=N)N)C(=O)N[C@@H](CC(C)C)C(=O)O)NC(=O)[C@H](CCC(=O)O)NC(=O)[C@H](Cc2c[nH]c3ccccc23)NC(=O)[C@H](CCC(=O)O)NC(=O)[C@H](Cc2c[nH]c3ccccc23)NC1=O | 4 | 
540 | Stable | 3000 | CCCC[C@@H]1NC(=O)[C@H](C(C)C)NC(=O)[C@H](Cc2c[nH]cn2)NC(=O)[C@H]([C@@H](C)CC)NC(=O)[C@H](CC(=O)O)NC(=O)[C@@H](NC(=O)[C@H](CCCCN)NC(=O)[C@H](CCCCN)NC(=O)C(C)(C)NC(=O)[C@@H](N)CCCCN)CSSC[C@@H](C(=O)N[C@@H](Cc2ccccc2)C(=O)N[C@@H](CCC(=O)O)C(=O)N[C@@H](CCCNC(=N)N)C(=O)N[C@@H](CC(C)C)C(=O)O)NC(=O)[C@H](CCC(=O)O)NC(=O)[C@H](Cc2c[nH]c3ccccc23)NC(=O)[C@H](CCC(=O)O)NC(=O)[C@H](Cc2c[nH]c3ccccc23)NC1=O | 6 | 
940 | Unstable | 150 | CCCC[C@@H]1NC(=O)[C@H](C(C)C)NC(=O)[C@H](Cc2c[nH]cn2)NC(=O)[C@H]([C@@H](C)CC)NC(=O)[C@H](CC(=O)O)NC(=O)[C@@H](NC(=O)[C@H](CC(N)=O)NC(=O)[C@@H]2CCCN2C(=O)[C@H](CCC(=O)O)NC(=O)[C@@H](N)C(C)C)CSSC[C@@H](C(=O)N[C@@H](Cc2ccccc2)C(=O)N[C@@H](CCC(=O)O)C(=O)N[C@@H](CCCNC(=N)N)C(=O)N[C@@H](CC(C)C)C(=O)O)NC(=O)[C@H](CCC(=O)O)NC(=O)[C@H](Cc2c[nH]c3ccccc23)NC(=O)C(C)(C)NC(=O)[C@H](Cc2c[nH]c3ccccc23)NC1=O (H-VEPNCDIHV[Nle]W[Aib]WECFERL-OH; disulfide 5-15) | 3.5 | 
